# PubChem BioAssay
# Activity calls are given as the source filed them.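 Rule for the calls, unless noted: active = inhibition above 20% together with a positive visual image hit; inconclusive = visual image hit but inhibition not above 20%; inactive = no visual image hit.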
# Legend:
# [1] = inhibitors of TNFa-induced NFkB p65 translocation, primary screen, imaging, HUVEC, MLSMR starter and 10KST1 sets (AID 438); conditions: HUVEC TNFa-induced p65 nuclear translocation; cell count: measured here: nuclei count (cytotoxicity indicator), at 2.08 µM; inhibition: at 2 µM, stronger effect = higher value, 0% TNFa-plus-vehicle, 100% no-TNFa wells;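 note: compound added about 3h40 before a 20 min TNFalpha stimulation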;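 for inhibition: signal is the nuclear over cytoplasmic p65 intensity ratio per well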
# [2] = inhibitors of mutant huntingtin aggregation, primary screen, imaging, exon1htt(103Q)mCFP cells, high-content imaging (AID 483;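 active = visual image review flags a hit and inhibition of aggregation exceeds 20%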;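 note: compound exposure lasted 3 days before fixation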;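 for nuclei count: percent of the per-plate median nuclei count of sample wells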); conditions: exon1htt(103Q)mCFP cell line, aggregate imaging, at 2 µM; inhibition of aggregation: stronger effect = higher value; nuclei count: measured here: cell count, toxicity
# [3] = inhibitors of E-selectin induction by TNFa, primary screen, imaging, HUVEC, immunofluorescence, MLSMR starter and 10KST1 sets (AID 487;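 active = visually confirmed hit in the image check and inhibition above 20%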;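 for inhibition: signal is fraction of cell area covered by stained E-selectin grains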;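 for nuclei count: 100% = median nuclei count of all wells on the same plate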); conditions: HUVEC TNFalpha-induced E-selectin immunofluorescence imaging, at 2 µM; inhibition: stronger effect = higher value; nuclei count: measured here: cell number, toxicity
# [4] = target: Voltage-gated potassium channel subunit beta-2 (Rattus norvegicus) (UniProt P62483); assay: KvBeta enzyme negative modulators, primary screen, biochemical, NADPH fluorescence (AID 622;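 active = fluorescence slope higher than the sample average by over 3 SD, cut at about -0.22 in these data, passing the limit was not always enough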;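 note: slope of raw intensity against log time taken from 70 to 1610 s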); conditions: recombinant KvBeta, 4-cyanobenzaldehyde reduction, at 10 µM, stronger effect = higher value
# Chain of Voltage-gated potassium channel subunit beta-2 (Rattus norvegicus) (P62483 whole entry, looked up): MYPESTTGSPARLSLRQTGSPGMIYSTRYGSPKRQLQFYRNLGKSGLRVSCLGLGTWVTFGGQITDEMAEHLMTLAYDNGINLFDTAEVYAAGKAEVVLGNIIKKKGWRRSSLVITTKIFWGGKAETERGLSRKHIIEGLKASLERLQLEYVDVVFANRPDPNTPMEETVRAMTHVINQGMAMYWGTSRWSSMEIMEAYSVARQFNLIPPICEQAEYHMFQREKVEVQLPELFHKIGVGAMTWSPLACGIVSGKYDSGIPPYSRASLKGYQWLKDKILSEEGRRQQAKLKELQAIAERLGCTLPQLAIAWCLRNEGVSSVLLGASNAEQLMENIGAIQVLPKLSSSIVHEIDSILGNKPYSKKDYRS
# [5] = target: Voltage-gated potassium channel subunit beta-2 (Rattus norvegicus) (UniProt P62483); assay: KvBeta positive modulators, primary screen, biochemical, NADPH fluorescence (AID 623;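 active = NADPH fluorescence slope more negative than the mean of all samples by about 3 SD, 99.7% confidence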;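 note: fluorescence intensity change per second fitted from 20 to 320 s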); conditions: Recombinant KvBeta, NADPH fluorescence decrease slope, 10 min; at 10 µM; stronger effect = lower value
# [6] = target: Muscarinic acetylcholine receptor M4 (Homo sapiens) (UniProt P08173); assay: compounds altering M4/GIRK thallium flux, either direction, primary screen, M4 allosteric agonist project, cell-based, HEK293 M4/GIRK, BTC-AM (AID 625;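 active = fluorescence slope after compound addition differing from the mean of all tested samples at 99.7% confidence, mostly higher but some lower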;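 note: thallium influx through GIRK channels coupled to M4 in HEK293 cells with BTC-AM dye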); conditions: at 10 µM, actives lie on both sides
# Chain of Muscarinic acetylcholine receptor M4 (Homo sapiens) (P08173 whole entry, looked up): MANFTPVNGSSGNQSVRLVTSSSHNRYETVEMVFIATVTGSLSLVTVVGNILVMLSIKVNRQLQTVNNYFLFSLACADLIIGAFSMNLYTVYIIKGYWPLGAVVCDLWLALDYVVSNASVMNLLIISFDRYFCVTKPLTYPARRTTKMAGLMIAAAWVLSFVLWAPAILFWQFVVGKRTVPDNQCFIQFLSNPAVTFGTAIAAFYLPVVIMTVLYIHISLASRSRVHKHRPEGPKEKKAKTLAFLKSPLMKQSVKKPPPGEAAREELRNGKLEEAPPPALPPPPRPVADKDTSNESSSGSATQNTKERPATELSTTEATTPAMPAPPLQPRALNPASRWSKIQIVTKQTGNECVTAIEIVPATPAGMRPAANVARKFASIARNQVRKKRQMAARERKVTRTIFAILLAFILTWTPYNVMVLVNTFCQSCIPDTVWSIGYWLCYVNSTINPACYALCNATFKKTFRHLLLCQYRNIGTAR
# Outline: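 Material: M4/GIRK1/GIRK2 stable HEK293 cell line. Medium: pH 7.3 thallium assay buffer. Dosing: single compound concentration, 10 µM final. Schedule: 1 h dye loading, 2 min kinetic read. Measured by: kinetic fluorescence with BTC-AM dye. Read-out: post-addition slope, 15–24 s, of baseline-normalized fluorescence. Benchmarks: carbachol and DMSO controls.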
# [7] = inhibitors of Sendai virus-induced IRF3 signaling, primary screen, TLR/RLR signaling modifier project, cell-based, Sendai virus stimulus, luciferase, 10K MLSCN set (AID 602276;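 active = inhibition at or above 50% at 10 µM; inactive = inhibition below 50%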;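 note: firefly luciferase from ISG56 promoter only with Renilla not read in this screen; 0% = Sendai virus plus DMSO and 100% = medium plus DMSO without virus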); conditions: HEK293 RL24 IRF3 luciferase reporter, at 10 µM, stronger effect = higher value
# [8] = inhibitors of poly I:C-induced TLR3 signaling, primary screen, cell-based, poly I:C stimulus, luciferase, 10K MLSCN set (AID 602277;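 active = inhibition of the reporter signal at or above 50%; inactive = inhibition below 50%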); conditions: HEK293-TLR3 RL24 IRF3 luciferase reporter, at 10 µM, stronger effect = higher value
Structure (SMILES),cell count [1],inhibition [1],inhibition of aggregation [2],nuclei count [2],inhibition [3],nuclei count [3],fluorescence slope [4],NADPH fluorescence slope [5],fluorescence slope [6],inhibition [7],inhibition [8]
CC(C)(C)C(=O)Cn1c(=N)n(Cc2ccccc2)c2ccccc21,394,6.1% (inactive),8.9% (inactive),99.1%,20.9% (inactive),96%,-0.409 (inactive),4.3e-05 (inactive),0.00407 (inactive),20% (inactive),17.2% (inactive)
CS(=O)(=O)N(CC(=O)NC1CC1)c1cccc(F)c1,387,-2.3% (inactive),0.3% (inactive),113%,-44.3% (inactive),113%,-0.555 (inactive),-5e-05 (inactive),0.00595 (inactive),8.69% (inactive),14.7% (inactive)
COc1ccc(C(=O)CSc2nnc(CNc3ccc(C)cc3C)o2)cc1,606,-4.1% (inactive),3% (inactive),101%,-136% (inactive),199%,-0.469 (inactive),-8.4e-05 (inactive),0.00401 (inactive),14.6% (inactive),11.8% (inactive)
Cc1nnc2sc(-c3cccc(NC(=O)c4cccnc4)c3)nn12,295,-6% (inactive),5% (inactive),89.2%,-54% (inactive),108%,-0.346 (inactive),1.1e-05 (inactive),0.006 (inactive),-21% (inactive),-15.6% (inactive)
Cc1ccc(OC(=O)NC2CCS(=O)(=O)C2)cc1C (configuration not stated),395,-0.3% (inactive),-6.1% (inactive),98.6%,-107% (inactive),116%,-0.617 (inactive),-2.5e-07 (inactive),0.00398 (inactive),12.7% (inactive),17.3% (inactive)
N#Cc1c(N2C(=O)C3C4C=CC(C4)C3C2=O)sc2c1CCC2 (configuration not stated),493,-24.7% (inactive),-12.7% (inactive),92.9%,-17.4% (inactive),96.7%,-0.417 (inactive),-5.2e-05 (inactive),0.00524 (inactive),14.5% (inactive),18.6% (inactive)
CN=C(C)C1=C(O)C(C(=O)OC)C(C)(C)CC1=O (configuration not stated),506,5% (inactive),-7.4% (inactive),108%,-187% (inactive),122%,-0.54 (inactive),-0.00011 (inactive),0.00531 (inactive),16.6% (inactive),16.6% (inactive)
CCC(=O)N1CCc2cc(S(=O)(=O)CCC(=O)Nc3c(C)n(C)n(-c4ccccc4)c3=O)ccc21,598,7.7% (inactive),-10.8% (inactive),116%,-110% (inactive),121%,-0.434 (inactive),0.000106 (inactive),0.00486 (inactive),2.43% (inactive),13.1% (inactive)
Cc1nc(CNS(=O)(=O)c2cc(C)c(C)cc2C)cs1,331,6.3% (inactive),-7.4% (inactive),109%,-13.2% (inactive),107%,-0.329 (inactive),-5.1e-05 (inactive),0.00703 (inactive),9.82% (inactive),10.7% (inactive)
CC(C)(C)n1ncc2c(=O)n(CC(=O)c3ccccc3)cnc21,473,-1% (inactive),-4.1% (inactive),126%,22.9% (inactive),105%,-0.534 (inactive),-2.2e-05 (inactive),0.00534 (inactive),-21.3% (inactive),-59.6% (inactive)
CCOC(=O)c1c(C)oc2ccc(OCC(=O)N(CC)CC)cc12,422,-1.7% (inactive),-2.3% (inactive),95.5%,-63% (inactive),104%,-0.449 (inactive),-1.9e-05 (inactive),0.00589 (inactive),8.2% (inactive),7.27% (inactive)
CCOC(=O)N1CCN(C(=O)c2ccc3nc4cc(Cl)ccc4c(=O)n3c2)CC1,726,-8.8% (inactive),-19.4% (inactive),118%,17.6% (inactive),118%,-0.0121 (inactive),2.7e-06 (inactive),0.00404 (inactive),6.58% (inactive),6.7% (inactive)
